In the M2OR odorant receptor database:
Residue numbers refer to the chain shown, from its start.

Legend:
Settings in all cases: stereoisomer not certain
[1] = test system: T1, O10A2 H43R H207R K258T
T1 sequence (whole entry): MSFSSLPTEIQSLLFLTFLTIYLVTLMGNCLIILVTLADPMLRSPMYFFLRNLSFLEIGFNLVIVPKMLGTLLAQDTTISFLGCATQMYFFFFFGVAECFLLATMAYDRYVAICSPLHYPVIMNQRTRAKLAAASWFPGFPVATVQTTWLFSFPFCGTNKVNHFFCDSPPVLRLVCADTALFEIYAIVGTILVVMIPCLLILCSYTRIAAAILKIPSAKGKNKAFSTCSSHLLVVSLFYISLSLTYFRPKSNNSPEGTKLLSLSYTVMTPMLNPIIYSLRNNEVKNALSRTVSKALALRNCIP
Method in brief: (§1)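 Assay methods differ from source to source, frequently being transient luciferase assays in mammalian cell lines. For each receptor–molecule pair, the label responsive (active) applies when the original authors judged the measured signal statistically different from baseline, and non-responsive (inactive) applies otherwise.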

[2] = test system: T2, O10A3 C8G
T2 sequence (whole entry): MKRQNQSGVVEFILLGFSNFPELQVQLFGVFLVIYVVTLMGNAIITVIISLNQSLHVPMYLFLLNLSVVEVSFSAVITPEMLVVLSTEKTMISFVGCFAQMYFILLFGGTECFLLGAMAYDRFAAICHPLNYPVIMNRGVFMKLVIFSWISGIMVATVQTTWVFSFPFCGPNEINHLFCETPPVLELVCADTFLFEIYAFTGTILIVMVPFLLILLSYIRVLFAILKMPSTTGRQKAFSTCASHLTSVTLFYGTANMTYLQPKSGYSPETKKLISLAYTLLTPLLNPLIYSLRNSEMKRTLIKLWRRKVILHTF
Method in brief: as §1

[3] = test system: T3, O10A6
T3 sequence (whole entry): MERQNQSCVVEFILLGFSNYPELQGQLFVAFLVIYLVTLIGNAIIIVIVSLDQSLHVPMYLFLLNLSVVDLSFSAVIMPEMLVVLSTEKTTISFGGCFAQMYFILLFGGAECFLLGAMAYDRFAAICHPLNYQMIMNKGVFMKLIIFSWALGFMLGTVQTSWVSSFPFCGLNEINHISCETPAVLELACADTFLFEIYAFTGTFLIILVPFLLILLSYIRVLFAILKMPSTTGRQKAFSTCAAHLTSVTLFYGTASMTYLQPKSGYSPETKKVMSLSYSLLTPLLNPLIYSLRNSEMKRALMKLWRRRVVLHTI
Method in brief: as §1

[4] = test system: T4, O10AD G65C
T4 sequence (whole entry): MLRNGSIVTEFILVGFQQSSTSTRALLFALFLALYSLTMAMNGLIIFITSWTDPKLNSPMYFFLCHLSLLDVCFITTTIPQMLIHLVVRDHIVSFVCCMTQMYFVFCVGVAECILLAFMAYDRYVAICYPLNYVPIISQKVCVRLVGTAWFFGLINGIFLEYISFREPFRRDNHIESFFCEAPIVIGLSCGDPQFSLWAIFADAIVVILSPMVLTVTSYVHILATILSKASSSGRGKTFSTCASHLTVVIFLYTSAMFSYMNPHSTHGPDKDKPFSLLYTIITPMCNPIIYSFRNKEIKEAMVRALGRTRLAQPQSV
Method in brief: as §1

[5] = test system: T5, O10D3 V134A R197K
T5 sequence (whole entry): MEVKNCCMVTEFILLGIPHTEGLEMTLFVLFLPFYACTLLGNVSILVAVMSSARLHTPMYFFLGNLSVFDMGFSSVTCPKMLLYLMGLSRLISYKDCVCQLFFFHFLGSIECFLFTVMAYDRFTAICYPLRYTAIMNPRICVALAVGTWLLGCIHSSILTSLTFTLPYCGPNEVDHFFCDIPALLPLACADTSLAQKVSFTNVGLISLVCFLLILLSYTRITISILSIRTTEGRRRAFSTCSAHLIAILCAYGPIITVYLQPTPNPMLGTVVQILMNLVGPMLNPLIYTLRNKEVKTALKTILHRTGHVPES
Method in brief: as §1

[6] = test system: T6, O10G4 L24P V195E
T6 sequence (whole entry): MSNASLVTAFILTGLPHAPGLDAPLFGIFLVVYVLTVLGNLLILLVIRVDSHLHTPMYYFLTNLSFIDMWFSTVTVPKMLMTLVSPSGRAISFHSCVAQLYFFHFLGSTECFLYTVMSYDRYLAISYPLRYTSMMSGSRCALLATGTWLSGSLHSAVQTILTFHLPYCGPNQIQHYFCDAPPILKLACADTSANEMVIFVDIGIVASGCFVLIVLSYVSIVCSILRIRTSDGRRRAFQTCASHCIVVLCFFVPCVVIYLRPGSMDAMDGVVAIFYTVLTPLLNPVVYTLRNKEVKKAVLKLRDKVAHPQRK
Method in brief: as §1

[7] = test system: T7, O10G7 A18V P19Q G20A
T7 sequence (whole entry): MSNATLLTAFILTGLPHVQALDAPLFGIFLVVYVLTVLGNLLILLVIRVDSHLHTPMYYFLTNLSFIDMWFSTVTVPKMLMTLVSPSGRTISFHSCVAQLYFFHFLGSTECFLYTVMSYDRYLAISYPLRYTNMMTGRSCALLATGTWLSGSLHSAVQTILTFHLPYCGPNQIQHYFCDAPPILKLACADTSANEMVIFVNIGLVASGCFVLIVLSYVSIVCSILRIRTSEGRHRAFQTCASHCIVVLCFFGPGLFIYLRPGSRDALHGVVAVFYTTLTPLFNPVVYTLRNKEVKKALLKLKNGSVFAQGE
Method in brief: as §1

[8] = test system: T8, O10G7 I28V
T8 sequence (whole entry): T7 sequence (whole entry) with V18A, Q19P, A20G, I28V
Method in brief: as §1

[9] = test system: T9, A0A140T8K4
T9 sequence (whole entry): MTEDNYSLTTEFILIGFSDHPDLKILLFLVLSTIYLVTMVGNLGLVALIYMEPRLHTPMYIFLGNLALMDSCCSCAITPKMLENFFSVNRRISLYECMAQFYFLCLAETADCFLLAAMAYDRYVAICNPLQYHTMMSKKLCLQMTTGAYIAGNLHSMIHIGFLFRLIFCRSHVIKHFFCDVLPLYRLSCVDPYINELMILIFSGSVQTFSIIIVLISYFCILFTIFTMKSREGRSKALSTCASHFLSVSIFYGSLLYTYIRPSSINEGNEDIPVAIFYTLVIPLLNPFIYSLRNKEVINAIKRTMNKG
Method in brief: as §1

[10] = test system: T10, A0A2J8MY22
T10 sequence (whole entry): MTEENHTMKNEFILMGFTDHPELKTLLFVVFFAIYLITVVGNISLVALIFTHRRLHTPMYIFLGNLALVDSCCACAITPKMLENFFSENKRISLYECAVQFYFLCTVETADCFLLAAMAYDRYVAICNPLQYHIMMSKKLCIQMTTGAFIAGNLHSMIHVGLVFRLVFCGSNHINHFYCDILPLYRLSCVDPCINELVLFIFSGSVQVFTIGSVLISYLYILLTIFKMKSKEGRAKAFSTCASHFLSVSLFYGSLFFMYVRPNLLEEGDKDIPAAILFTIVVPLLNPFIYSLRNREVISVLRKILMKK
Method in brief: as §1

[11] = test system: T11, A0A2R8ZIW4
T11 sequence (whole entry): T10 sequence (whole entry) with V39I, I280V
Method in brief: as §1

[12] = test system: T12, A0A3Q7SVK8
T12 sequence (whole entry): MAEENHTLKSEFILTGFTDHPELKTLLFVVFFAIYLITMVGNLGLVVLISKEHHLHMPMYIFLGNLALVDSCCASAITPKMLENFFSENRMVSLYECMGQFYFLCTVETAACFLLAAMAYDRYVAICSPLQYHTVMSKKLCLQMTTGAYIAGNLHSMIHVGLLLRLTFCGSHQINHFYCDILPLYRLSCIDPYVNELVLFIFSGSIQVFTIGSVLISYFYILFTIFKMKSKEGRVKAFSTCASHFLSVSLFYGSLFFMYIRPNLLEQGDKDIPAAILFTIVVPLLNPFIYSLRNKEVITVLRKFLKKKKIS
Method in brief: as §1

[13] = test system: T13, A0A6P3DZI2
T13 sequence (whole entry): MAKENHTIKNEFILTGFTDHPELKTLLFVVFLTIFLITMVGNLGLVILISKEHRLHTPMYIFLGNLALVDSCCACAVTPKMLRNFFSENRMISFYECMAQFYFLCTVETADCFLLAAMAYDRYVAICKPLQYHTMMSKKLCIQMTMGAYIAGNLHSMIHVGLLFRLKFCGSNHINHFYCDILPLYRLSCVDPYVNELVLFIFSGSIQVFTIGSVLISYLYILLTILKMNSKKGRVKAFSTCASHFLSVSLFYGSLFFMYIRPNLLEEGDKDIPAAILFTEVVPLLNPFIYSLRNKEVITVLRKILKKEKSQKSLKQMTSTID
Method in brief: as §1

[14] = test system: T14, A0A6P6H1F7
T14 sequence (whole entry): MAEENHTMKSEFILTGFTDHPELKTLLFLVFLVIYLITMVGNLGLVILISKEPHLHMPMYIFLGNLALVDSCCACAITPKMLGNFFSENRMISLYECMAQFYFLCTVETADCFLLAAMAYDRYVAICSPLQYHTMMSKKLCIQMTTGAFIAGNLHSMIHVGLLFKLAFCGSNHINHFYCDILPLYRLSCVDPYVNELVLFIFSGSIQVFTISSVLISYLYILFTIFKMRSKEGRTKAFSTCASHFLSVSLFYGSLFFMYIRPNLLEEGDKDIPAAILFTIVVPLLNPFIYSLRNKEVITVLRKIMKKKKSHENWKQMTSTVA
Method in brief: as §1

[15] = test system: T15, A0A1L1SVG7
T15 sequence (whole entry): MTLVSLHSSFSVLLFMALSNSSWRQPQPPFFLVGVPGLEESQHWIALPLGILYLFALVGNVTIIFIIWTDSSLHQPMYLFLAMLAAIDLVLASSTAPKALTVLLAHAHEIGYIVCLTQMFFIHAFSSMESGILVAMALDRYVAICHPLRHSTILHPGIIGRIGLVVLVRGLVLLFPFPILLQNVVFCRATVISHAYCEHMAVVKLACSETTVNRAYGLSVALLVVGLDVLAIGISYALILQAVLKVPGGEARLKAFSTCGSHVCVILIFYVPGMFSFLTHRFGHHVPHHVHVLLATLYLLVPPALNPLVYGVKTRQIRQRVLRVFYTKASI
Method in brief: as §1

[16] = test system: T16, A0A140T8K0
T16 sequence (whole entry): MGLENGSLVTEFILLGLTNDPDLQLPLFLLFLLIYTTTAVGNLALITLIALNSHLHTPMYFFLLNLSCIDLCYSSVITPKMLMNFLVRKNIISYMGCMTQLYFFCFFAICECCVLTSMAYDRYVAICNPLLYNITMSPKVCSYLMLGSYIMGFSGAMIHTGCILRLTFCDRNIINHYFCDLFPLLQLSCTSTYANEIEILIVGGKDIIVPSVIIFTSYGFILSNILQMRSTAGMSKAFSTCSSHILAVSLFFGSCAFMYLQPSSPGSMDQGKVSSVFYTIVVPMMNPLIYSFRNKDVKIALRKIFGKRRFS
Method in brief: as §1

[17] = test system: A0A2J8KNW9
Method in brief: as §1

[18] = test system: A0A2R8ZMP6
Method in brief: as §1

[19] = test system: O10A6; remark: listed apart in the source
Method in brief: as §1
Target sequence in this assay (as listed by the source): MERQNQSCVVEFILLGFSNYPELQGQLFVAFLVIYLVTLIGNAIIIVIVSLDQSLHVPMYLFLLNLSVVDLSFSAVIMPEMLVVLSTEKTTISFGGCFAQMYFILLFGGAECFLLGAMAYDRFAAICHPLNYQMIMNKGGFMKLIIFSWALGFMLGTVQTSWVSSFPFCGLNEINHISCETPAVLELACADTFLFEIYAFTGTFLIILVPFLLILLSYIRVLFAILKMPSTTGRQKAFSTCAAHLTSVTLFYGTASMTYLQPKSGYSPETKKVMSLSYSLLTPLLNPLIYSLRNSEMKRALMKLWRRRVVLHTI

[20] = test system: O10A6; remark: listed apart in the source
Method in brief: as §1
Target sequence in this assay (as listed by the source): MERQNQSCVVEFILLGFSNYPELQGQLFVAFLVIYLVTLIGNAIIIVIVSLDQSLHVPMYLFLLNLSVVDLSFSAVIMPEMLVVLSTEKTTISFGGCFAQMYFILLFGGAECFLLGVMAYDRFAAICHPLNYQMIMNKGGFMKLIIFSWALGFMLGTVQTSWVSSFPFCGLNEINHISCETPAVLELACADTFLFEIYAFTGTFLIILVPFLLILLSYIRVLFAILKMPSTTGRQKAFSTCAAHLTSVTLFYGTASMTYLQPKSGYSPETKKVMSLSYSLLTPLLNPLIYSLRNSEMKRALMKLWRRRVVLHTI

Measured: odorant receptor agonist call

CCCCCCC=CCCC=O
inactive: [1] | [2] | [4] | [5] | [6] | [7] | [8]
active: [3]

CC(=O)c1cnccn1
active: [10] | [11] | [12] | [14]
inactive: [9] | [13]

CCCCCCC(=O)[O-].[H+]
inactive: [9] | [15]

COC1=C(C)OC(C)C1=O (stereo not drawn)
active: [10]
inactive: [9] | [11] | [12] | [13] | [14]

CC1=NC(C)C(C)S1 (stereo not drawn)
inactive: [1] | [2] | [3] | [4] | [5] | [6] | [7] | [8]
active: [9] | [10] | [11] | [12] | [13] | [14]

CCc1nccnc1C(C)=O
active: [10] | [11] | [12] | [14]
inactive: [9] | [13]

COc1cc(C(=O)O)ccc1O
inactive: [16] | [9] | [15]

Cc1nccnc1C
active: [10] | [11] | [12] | [14]
inactive: [9] | [13]

CCc1nccnc1CC
inactive: [16] | [9] | [13]
active: [10] | [11] | [12] | [14]

C=Cc1cnccn1
active: [10] | [11] | [12] | [14]
inactive: [9] | [13]

CCCC(C)=O
inactive: [9] | [15]

COc1nccnc1C(C)C
inactive: [16] | [9] | [13]
active: [10] | [11] | [12] | [14]

CCc1nccnc1C
active: [10] | [11] | [12] | [14]
inactive: [9] | [13]

Cc1cncc(C)n1
inactive: [9]
active: [10] | [11] | [12] | [13] | [14]

CCC(C)c1nccnc1OC (stereo not drawn)
inactive: [16] | [9] | [13]
active: [10] | [11] | [12] | [14]

CCC(C(=O)O)c1ccccc1 (stereo not drawn)
inactive: [9] | [15]

CCC(S)C(C)CO (stereo not drawn)
inactive: [17] | [18]

Cc1cnccn1
inactive: [9] | [13]
active: [10] | [11] | [12] | [14]

CCCCOC(=O)C(C)OC(=O)CCC (stereo not drawn)
inactive: [9] | [15]

CCC(=O)OCCCc1ccccc1
active: [19] | [3]
inactive: [20]

CCCCC=CCCCCC=O
active: [3]
